Test results taken from ChEMBL document CHEMBL4359879, “Synthesis and evaluation of 2-carboxy indole derivatives as potent and selective anti-leukemic agents” (Eur J Med Chem, 2019).
Active and inactive are the calls of the source. The rule behind the calls is not given here.

What was measured:
HL-60 [1] = assay: Effect on human HL60 cells assessed as fold change in SPATA31A1 gene expression at 1.085 uM incubated for 6 hrs by microarray-based method; format: functional
In short: (§1)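 HL60 cells were treated in triplicate with 1.085 µM or vehicle for 6 h. Total RNA was extracted with on-column DNase treatment and profiled on expression arrays.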

HL-60 [2] = assay: Effect on human HL60 cells assessed as fold change in CEP44 gene expression at 1.085 uM incubated for 6 hrs by microarray-based method; format: functional; in short: as §1
Tubulin (Homo sapiens) [3] = molecular target: T1, Tubulin (Homo sapiens) (UniProt P68371+Q9H4B7+P0DPH7+P68366+Q13509+Q71U36+P04350+Q3ZCM7+P07437+P68363+Q9BQE3+Q6PEY2+Q13885+Q9BVA1+Q9BUF5); assay: Induction of microtubule network depolymerization in human HeLa cells assessed as formation of condensed chromosomes at 500 nM incubated for 18 hrs by DAPI staining based fluorescence microscopic method; format: cell-based
In short: (§2)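 HeLa cells (100,000/mL) cultured overnight on glass-bottom dishes, then exposed to 500 nM or 1 μM, or DMSO, for 18 h. Permeabilized (0.5% Triton X-100) and fixed (3.7% formaldehyde). Stained overnight at 4 °C with anti-β-tubulin, then Alexa Fluor 647 secondary for 1 h at room temperature, and DAPI 1 μg/mL for 10 min. Examined by fluorescence microscopy.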

Tubulin (Homo sapiens) [4] = molecular target: T1, Tubulin (Homo sapiens); assay: Inhibition of tubulin polymerization in human HL60 cells at 300 nM by Western blot analysis; format: cell-based; conditions: TDE = time-dependent effect
In short: (§3)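 Leukemia cells (RS4;11, CEM, HL60) treated with 300 nM for 0, 15, 30, 60 and 360 min. Western blotting for β-tubulin and p53, with lamin B1 as loading control and chemiluminescent detection.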

HL-60 [5] = assay: Antiproliferative activity against human HL60 cells assessed as reduction in cell viability after 48 hrs by MTT assay; conditions: HL-60, 48 h
RS4-11 [6] = assay: Induction of apoptosis in human RS4:11 cells assessed as accumulation of cells at G2 phase at 300 nM incubated for 18 hrs in presence of PARP antibody by immunofluorescent staining based flow cytometric analysis relative to control; format: functional
In short: (§4)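 RS4;11 cells treated with 300 nM or DMSO vehicle for 18 h, then pulsed with 10 μM BrdU for 1 h. Harvested cells immunostained for BrdU/PI (cell cycle), γH2AX (DNA damage) and PARP (apoptosis). Multicolor flow cytometry gated G1, sub-G2-like, G2/M and sub-G0/G1 populations.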

HL-60 [7] = assay: Effect on human HL60 cells assessed as fold change in SGOL1 gene expression at 1.085 uM incubated for 6 hrs by microarray-based method; format: functional; in short: as §1
HL-60 [8] = assay: Induction of differentiation in human HL60 cells assessed as increase in CD14 positive cells incubated for 48 hrs by 7-AAD staining-based flow cytometric analysis; format: functional, cell-based
In short: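 Vitamin D3 at 100 nM and ATRA at 2 μM served as positive controls. Stained with APC anti-CD11b and PE anti-CD14 for 30 min at 4 °C, then 7-AAD.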

HL-60 [9] = assay: Effect on human HL60 cells assessed as fold change in CRADD gene expression at 1.085 uM incubated for 6 hrs by microarray-based method; format: functional; in short: as §1
HL-60 [10] = assay: Effect on human HL60 cells assessed as fold change in INSIG1 gene expression at 1.085 uM incubated for 6 hrs by microarray-based method; format: functional; in short: as §1
T-cell = assay: Cytotoxicity against phytohemagglutinin and interleukin-2-stimulated T-lymphocytes (unknown origin) up to 100 uM after 48 hrs by MTT assay; format: cell-based
In short: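 Post-ficoll lymphocytes from healthy donors were grown in RPMI-1640 with 10% FBS and stimulated overnight with phytohemagglutinin (25 µL/mL) plus IL-2 (50 U/mL). They were then exposed to decreasing concentrations for 48 h. Viability was measured by MTT (0.5 mg/ml final, 4 h), with SDS/HCl solubilization and absorbance at 570/620 nm, as survival relative to controls.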

Tubulin (Homo sapiens) [11] = molecular target: T1, Tubulin (Homo sapiens); assay: Induction of microtubule network depolymerization in human HeLa cells assessed as fragmented centrosomal material at 500 nM incubated for 18 hrs by DAPI staining based fluorescence microscopic method; format: cell-based; in short: as §2
RS4-11 [12] = assay: Induction of apoptosis in human RS4:11 cells at 300 nM incubated for 18 hrs by Annexin V-FITC/propidium iodide staining-based flow cytometric analysis; format: functional, cell-based
In short: (§5)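 CEM, HL60 or RS4;11 cells (5×10^5) treated with 300 nM or vehicle for 18 h. Stained with FITC-Annexin V in binding buffer for 15 min at 37 °C, then PI (5 μg/mL) for 3 min. Analyzed by flow cytometry.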

HL-60 [13] = assay: Induction of apoptosis in human HL60 cells at 300 nM incubated for 18 hrs by Annexin V-FITC/propidium iodide staining-based flow cytometric analysis; format: functional, cell-based; in short: as §5
HL-60 [14] = assay: Effect on human HL60 cells assessed as fold change in KPNA1 gene expression at 1.085 uM incubated for 6 hrs by microarray-based method; format: functional; in short: as §1
HL-60 [15] = assay: Effect on human HL60 cells assessed as fold change in SLC8A2 gene expression at 1.085 uM incubated for 6 hrs by microarray-based method; format: functional; in short: as §1
CCRF-CEM = assay: Effect on human CEM cells assessed as increase in p53 protein expression at 300 nM incubated for 15 to 360 mins by Western blot analysis; format: functional, cell-based
In short: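 RS4;11, CEM and HL60 cells were exposed to 300 nM for 0, 15, 30, 60 and 360 min. Lysates were immunoblotted for β-tubulin and p53, with lamin B1 as loading control. Detection was by chemiluminescence.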

HL-60 [16] = assay: Effect on human HL60 cells assessed as fold change in DSTYK gene expression at 1.085 uM incubated for 6 hrs by microarray-based method; format: functional; in short: as §1
RS4-11 [17] = assay: Induction of cell cycle arrest in human RS4:11 cells assessed as increase in accumulation at G2/M phase at 300 nM incubated for 18 hrs by BrdU/propidium iodide staining based flow cytometric analysis; format: functional; in short: as §4
HL-60 [18] = assay: Induction of cell cycle arrest in human HL60 cells assessed as accumulation of cells at S phase at EC50 incubated for 12 hrs by PI staining based flow cytometric analysis (reference value: 19.0%); format: functional
HL-60 [19] = assay: Effect on human HL60 cells assessed as fold change in LILRA5 gene expression at 1.085 uM incubated for 6 hrs by microarray-based method; format: functional; in short: as §1
HL-60 [20] = assay: Effect on human HL60 cells assessed as increase in p53 protein expression at 300 nM incubated for 15 to 360 mins by Western blot analysis; format: functional, cell-based; in short: as §3
RS4-11 [21] = assay: Antiproliferative activity against human RS4:11 cells incubated for 48 hrs by MTT assay; format: functional, cell-based; conditions: RS4-11, 48 h
In short: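 Cells grown in RPMI-1640 with 10% FBS, penicillin/streptomycin, 37 °C, 5% CO2. After 48 h of exposure to a dilution series, MTT was added (0.5 mg/ml final) for 4 h. Formazan was dissolved overnight in acidic SDS (10% SDS, 0.01 mol/L HCl) and absorbance read at 570 and 620 nm. Survival was expressed relative to controls, and EC50 was fitted from dose-response curves.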

HL-60 [22] = assay: Effect on human HL60 cells assessed as fold change in PNMT gene expression at 1.085 uM incubated for 6 hrs by microarray-based method; format: functional; in short: as §1

`COC(=O)c1[nH]c2cc(OC)ccc2c1-c1ccc(C(F)(F)F)cc1` was tested, and the “fold change (FC)” value (HL-60 [1]) was -1.61, the “fold change (FC)” value (HL-60 [2]) was 1.76 and the Activity (Tubulin (Homo sapiens) [3]) was “Active”. The inhibition (Tubulin (Homo sapiens) [4]) was “Tde”, the EC90 (HL-60 [5]) was 1000 nM and the Activity (RS4-11 [6]) was 1.5%. For the same molecule, the “fold change (FC)” value (HL-60 [7]) was 1.52, the Activity (HL-60 [8]) was “Dose-dependent effect” and the “fold change (FC)” value (HL-60 [9]) was 1.61. For the same molecule, the “fold change (FC)” value (HL-60 [10]) was -1.64, the Activity (T-cell) was “Non-Toxic” and the Activity (Tubulin (Homo sapiens) [11]) was “Active”. The Activity (RS4-11 [12]) was “Active”, the Activity (HL-60 [13]) was “Active” and the “fold change (FC)” value (HL-60 [14]) was 1.89. The “fold change (FC)” value (HL-60 [15]) was -1.53, the Activity (CCRF-CEM) was “Active” and the “fold change (FC)” value (HL-60 [16]) was 1.61. For the same molecule, the Activity (RS4-11 [17]) was “Active”, the Activity (HL-60 [18]) was 19.1% and the “fold change (FC)” value (HL-60 [19]) was -1.64. The Activity (HL-60 [20]) was “Active”, the EC50 (RS4-11 [21]) was 300 nM and the “fold change (FC)” value (HL-60 [22]) was -1.53.
